Published values gathered from unrelated publications.
Lines come from different studies, so protocols differ.
Target: Serine/threonine-protein kinase PAK 4 (PAK4, Homo sapiens, UniProt O96013)

read-out	action	method	tested at	notes	quantity	value	SMILES
enzyme activity	inhibitor	–	1 µM	–	activity vs control	104%	CC(C)S(=O)(=O)c1ccc2nccc(Nc3ccc4sc(C5CCCC5)nc4c3)c2c1
enzyme activity	inhibitor	–	1 µM	–	inhibition	6%	C=CC(=O)N1CCC[C@@H](n2nc(-c3ccc(Oc4ccccc4)cc3)c3c(N)ncnc32)C1
binding	–	–	0.1 µM	–	remaining binding	94%	C1=C/COCc2cc(ccc2OCCN2CCCC2)Nc2nccc(n2)-c2cccc(c2)COC/1
binding	–	–	1 µM	–	remaining binding	90%	COc1ccc2[nH]c3c4[nH]c5ccc(OC)cc5c4c4c(c3c2c1)C(=O)NC4=O
cell-free assay	inhibitor	–	0.1 µM	lysate	inhibition	-7.15%	Cc1cc(O)c(-c2ccc([C@@H](C)CN(C)C)cc2)c2c1[nH]c(=O)c1sccc12
binding	–	competition with immobilised ligand	0.5 µM	–	remaining binding	98%	CCCCC(=O)Nc1ccc(-c2ccc3ncn(CCC)c(=O)c3c2)cn1
cell-free assay	–	competition with immobilised ligand	25 µM	–	remaining binding	85%	N#Cc1ccc(NC(=O)Nc2ccccc2)cc1
binding	–	–	1 µM	–	remaining binding	104%	COc1ccc2oc(-c3ccc4nc(N)oc4c3)c/c(=N\c3ccccc3NC(=O)CCN)c2c1
cell-free assay	–	–	1 µM	–	remaining signal	92%	C[C@H]1CC[C@H](n2c3cnccc3c3cnc(Nc4ccc5c(n4)CCN(C(=O)CO)C5)nc32)CC1
enzyme activity	inhibitor	–	1 µM	–	inhibition	0%	CC#CC(=O)N1CCC[C@H]1c1nc(-c2ccc(C(=O)Nc3ccccn3)cc2)c2c(N)nccn12
